Measured values taken from ChEMBL document CHEMBL1212756, “Klebsiella pneumoniae AcrAB efflux pump contributes to antimicrobial resistance and virulence” (2010).
Converted amounts (≈) assume the structure as drawn. The source made the active and inactive calls. No cut-off for these calls is given here.

Legend:
Klebsiella pneumoniae [1] = assay: Antimicrobial activity against rifampin resistant Klebsiella pneumoniae 52145R assessed as growth inhibition by Etest method; assay type: functional
Summary of the method: (§1)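 MICs were read from Etest strips following the manufacturer's instructions. The parent strain is a spontaneous rifampin-resistant mutant of clinical isolate 52145 (serotype O1:K2), grown in LB at 37°C. The acrB and acrR knockouts were made from it by insertion-duplication via homologous recombination with plasmid pFS100.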

Klebsiella pneumoniae [2] = assay: Antimicrobial activity against rifampin resistant Klebsiella pneumoniae 52deltaacrB containing isogenic acrB knockout assessed as growth inhibition by Etest method; assay type: functional; summary of the method: as §1
Klebsiella pneumoniae [3] = assay: Antimicrobial activity against rifampin resistant Klebsiella pneumoniae 52deltaacrR containing isogenic acrR knockout assessed as growth inhibition by Etest method; assay type: functional; summary of the method: as §1
Klebsiella pneumoniae [4] = assay: Antimicrobial activity against rifampin resistant Klebsiella pneumoniae 52145R assessed as growth inhibition at 0.1 ug/ml in presence of 50 uM uncoupler CCCP and glucose by Etest method; assay type: functional, organism-based
Summary of the method: (§2)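 Exponential-phase LB cultures (37°C) were harvested and resuspended at ca. 2.1 x 10^5 CFU/ml in 1% tryptone-PBS, pH 7.4. They were exposed to polymyxin B 0.1 µg/ml for 30 min at 37°C, either alone, after de-energizing with 50 µM CCCP, or with 0.4% glucose. Colony counts are given as % of unexposed cells, in duplicate on at least three occasions.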

Klebsiella pneumoniae [5] = assay: Antimicrobial activity against rifampin resistant Klebsiella pneumoniae 52145R assessed as growth inhibition at 0.1 ug/ml in presence of 50 uM uncoupler CCCP by Etest method; assay type: functional, organism-based; summary of the method: as §2
Klebsiella pneumoniae [6] = assay: Antimicrobial activity against rifampin resistant Klebsiella pneumoniae 52deltaacrB containing isogenic acrB knockout assessed as growth inhibition at 0.1 ug/ml by Etest method; assay type: functional, organism-based

Row | Compound | MIC (Klebsiella pneumoniae [1]) | MIC (Klebsiella pneumoniae [2]) | MIC (Klebsiella pneumoniae [3]) | growth inhibition (GI) (Klebsiella pneumoniae [4]) | growth inhibition (GI) (Klebsiella pneumoniae [5]) | growth inhibition (GI) (Klebsiella pneumoniae [6])
1 | C[C@H]1COc2c(N3CCN(C)CC3)c(F)cc3c(=O)c(C(=O)O)cn1c23.C[C@H]1COc2c(N3CCN(C)CC3)c(F)cc3c(=O)c(C(=O)O)cn1c23.O [LEVOFLOXACIN] | 0.09 µg/mL | 0.006 µg/mL | 0.19 µg/mL |  |  | 
2 | C[C@@H](O)[C@H]1C(=O)N2C(C(=O)O)=C(SCCNC=N)C[C@H]12 [IMIPENEM ANHYDROUS] | 0.125 µg/mL (≈ 0.418 µM) | 0.125 µg/mL (≈ 0.418 µM) | 0.125 µg/mL (≈ 0.418 µM) |  |  | 
3 | C[C@@H](O)[C@H]1C(=O)N2C(C(=O)O)=C(S[C@@H]3CN[C@H](C(=O)N(C)C)C3)[C@H](C)[C@H]12 [MEROPENEM] | 0.03 µg/mL (≈ 0.0782 µM) | 0.03 µg/mL (≈ 0.0782 µM) | 0.03 µg/mL (≈ 0.0782 µM) |  |  | 
4 | GENTAMICIN | 0.25 µg/mL | 0.06 µg/mL | 0.25 µg/mL |  |  | 
5 | O=C(O)c1cn(C2CC2)c2cc(N3CCNCC3)c(F)cc2c1=O [CIPROFLOXACIN] |  | 0.008 µg/mL (≈ 0.0241 µM) |  |  |  | 
6 | CC[C@H]1OC(=O)[C@H](C)[C@@H](O[C@H]2C[C@@](C)(OC)[C@@H](O)[C@H](C)O2)[C@H](C)[C@@H](O[C@@H]2O[C@H](C)C[C@H](N(C)C)[C@H]2O)[C@](C)(O)C[C@@H](C)C(=O)[C@H](C)[C@@H](O)[C@]1(C)O [ERYTHROMYCIN] | 32 µg/mL (≈ 43.6 µM) | 8 µg/mL (≈ 10.9 µM) | 32 µg/mL (≈ 43.6 µM) |  |  | 
7 | CO/N=C(\C(=O)N[C@@H]1C(=O)N2C(C(=O)O)=C(COC(C)=O)CS[C@H]12)c1csc(N)n1 [CEFOTAXIME] | 0.125 µg/mL (≈ 0.274 µM) | 0.06 µg/mL (≈ 0.132 µM) | 4 µg/mL (≈ 8.78 µM) |  |  | 
8 | CCn1cc(C(=O)O)c(=O)c2ccc(C)nc21 [NALIDIXIC ACID] | 4 µg/mL (≈ 17.2 µM) | 0.5 µg/mL (≈ 2.15 µM) | 8 µg/mL (≈ 34.4 µM) |  |  | 
9 | POLYMYXIN B |  |  |  | inactive | Active | Active
10 | NC[C@H]1O[C@H](O[C@H]2[C@H](O)[C@@H](O[C@H]3O[C@H](CO)[C@@H](O)[C@H](N)[C@H]3O)[C@H](N)C[C@@H]2N)[C@H](N)C[C@@H]1O [TOBRAMYCIN] | 0.25 µg/mL (≈ 0.535 µM) | 0.125 µg/mL (≈ 0.267 µM) | 0.25 µg/mL (≈ 0.535 µM) |  |  | 
11 | O=C(N[C@H](CO)[C@H](O)c1ccc([N+](=O)[O-])cc1)C(Cl)Cl [CHLORAMPHENICOL] | 2 µg/mL (≈ 6.19 µM) | 1 µg/mL (≈ 3.09 µM) | 4 µg/mL (≈ 12.4 µM) |  |  | 
12 | CO[C@@]1(NC(=O)Cc2cccs2)C(=O)N2C(C(=O)O)=C(COC(N)=O)CS[C@@H]21 [CEFOXITIN] | 8 µg/mL (≈ 18.7 µM) | 4 µg/mL (≈ 9.36 µM) | 32 µg/mL (≈ 74.9 µM) |  |  | 
13 | C[C@@H](O)[C@H]1C(=O)N2C(C(=O)O)=C(S[C@@H]3CN[C@H](C(=O)Nc4cccc(C(=O)O)c4)C3)[C@H](C)[C@H]12 | 0.012 µg/mL (≈ 0.0252 µM) | 0.012 µg/mL (≈ 0.0252 µM) | 0.012 µg/mL (≈ 0.0252 µM) |  |  | 
14 | CN(C)[C@@H]1C(O)=C(C(N)=O)C(=O)[C@@]2(O)C(O)=C3C(=O)c4c(O)cccc4[C@@](C)(O)[C@H]3C[C@@H]12 [TETRACYCLINE] | 2 µg/mL (≈ 4.5 µM) | 0.25 µg/mL (≈ 0.563 µM) | 4 µg/mL (≈ 9 µM) |  |  | 
